# Experimental data: PMC7416570 (ACS chemical biology, 2020)
# “Also recorded” adds a separate entry of the source. Where no end group is shown, it is not given here.
# T1: hPD-L2* (Homo sapiens, UniProt Q9BQ51)
# T1 sequence (Q9BQ51 20-220): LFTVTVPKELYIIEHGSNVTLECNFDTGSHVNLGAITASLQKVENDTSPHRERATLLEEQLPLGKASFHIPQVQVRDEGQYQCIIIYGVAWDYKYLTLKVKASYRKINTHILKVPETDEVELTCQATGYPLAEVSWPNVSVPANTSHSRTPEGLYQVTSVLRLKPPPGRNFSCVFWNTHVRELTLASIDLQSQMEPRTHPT
# Tests used:
# hPD-L1 [1] = biological target: T2, hPD-L1 (Homo sapiens, UniProt Q9NZQ7); test: Radiolabeled binding assay on immobilized hPD-L1; conditions: for effect of mutation on hPD-L1 binding (alanine scanning): [35S]-labeled SPAM variants, binding normalized to [35S]-SPAM, n=3
# mPD-L1 = mPD-L1 (Mus musculus, UniProt Q9EP73); test: Radiolabeled binding assay on immobilized mPD-L1; conditions: radioactive binding assay
# Chain of mPD-L1 (Q9EP73 19-239 limits assumed): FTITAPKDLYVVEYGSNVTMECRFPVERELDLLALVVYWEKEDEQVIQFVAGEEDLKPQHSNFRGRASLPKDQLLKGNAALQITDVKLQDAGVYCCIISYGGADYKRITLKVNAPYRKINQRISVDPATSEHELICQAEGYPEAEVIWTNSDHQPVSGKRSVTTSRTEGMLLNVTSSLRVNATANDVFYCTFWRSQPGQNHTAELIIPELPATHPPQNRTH
# Procedure, shortened: (§1)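 Peptide mRNA was translated in rabbit reticulocyte lysate with [35S]-methionine (2 μCi per 10 pmol template, 30 °C, 1 h). The resulting fusions were purified on oligo-dT agarose and tested for pull-down by the immobilized target protein, read as bead-retained radioactivity.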
# hPD-L2* = biological target: T1, hPD-L2*; test: Radiolabeled binding assay on immobilized hPD-L2*; conditions: radioactive binding assay
# Procedure, shortened: as §1
# hPD-L1 [2] = biological target: T2, hPD-L1; test: Radiolabeled binding assay on immobilized hPD-L1*; conditions: radioactive binding assay
# Procedure, shortened: as §1
# [3] = Serum stability of [35S]-SPAM read out by binding to hPD-L1; format: in vitro ADME; conditions: [35S]-labeled SPAM, 25% human serum, 37 °C, up to eight hours
# hPD-L1/mPD-1 interaction = hPD-L1/mPD-1 interaction (Homo sapiens, UniProt Q9NZQ7); test: ELISA/IP assay of the hPD-L1/mPD-1 interaction; format: biochemical; conditions: 10 μM SPAM, hPD-L1 and mPD-1 100 nM
# [4] = biological target: hPD-L1 expressed on CHO-hPD-L1 cells (Homo sapiens, UniProt Q9NZQ7); test: Antibody competition by flow cytometry, CHO-hPD-L1; format: cell-based; conditions: pre-treatment 0–20 μM
# hPD-L1 [5] = biological target: T2, hPD-L1; conditions: read-out: previously reported KD values PD-1/hPD-L1; cited from earlier work
Molecule,effect of mutation on hPD-L1 binding (alanine scanning) (hPD-L1 [1]),also measured
C#CC[C@H](NC(=O)CNC(=O)[C@H](CO)NC(=O)[C@H](C)NC(=O)[C@H](Cc1ccc(O)cc1)NC(=O)[C@H](Cc1c[nH]cn1)NC(=O)[C@H](CC(C)C)NC(=O)[C@@H](NC(=O)[C@H](Cc1c[nH]c2ccccc12)NC(=O)[C@H](Cc1ccccc1)NC(=O)[C@H](CCCCN)NC(=O)[C@H](CC(N)=O)NC(=O)[C@H](CC(C)C)NC(=O)[C@@H](NC(=O)[C@H](Cc1c[nH]cn1)NC(=O)[C@H](CC(=O)O)NC(=O)[C@H](CC(C)C)NC(=O)[C@H](Cc1ccccc1)NC(=O)[C@@H](NC(=O)[C@@H]1CCCN1C(=O)[C@@H](N)CCSC)[C@@H](C)CC)[C@@H](C)CC)[C@@H](C)CC)C(N)=O (stereo in doubt) [SPAM],–,"[35S]-labeled SPAM binding to immobilized hPD-L1 (hPD-L1 [1]; 75 pmol hPD-L1 on streptavidin agarose, 4 °C, 1 h): efficiently pulled-down; [35S]-labeled SPAM binding to mPD-L1 (mPD-L1): no significant binding; also recorded: not pulled-down; also recorded: essentially no binding; [35S]-labeled SPAM binding to hPD-L2* (hPD-L2*): no significant binding; also recorded: essentially no binding; [35S]-labeled SPAM binding to hPD-L1* (hPD-L1 [2]): captured; loss of binding to hPD-L1 after incubation in human serum [3]: ~ 25%; disruption of PD-1 binding to hPD-L1 at 10 μM (hPD-L1/mPD-1 interaction): almost completely disrupted; blocking of Fluorescein-16373 binding to CHO-hPD-L1 ([4]; 50 nM FAM-16373, flow cytometry): blocking; blocking of Fluorescein-16377 binding to CHO-hPD-L1 ([4]; 50 nM FAM-16377, flow cytometry): blocking"
"A18: SPAM variant with glycine substituted for alanine at position 18 (MPIFLDHILNKFWILHYGGSGSSG; also: [35S]-labeled methionine, peptide-RNA fusion)",completely abolished,–
"D6A: SPAM variant with alanine substituted at position 6 (MPIFLAHILNKFWILHYAGSGSSG; also: [35S]-labeled methionine, peptide-RNA fusion)",completely abolished,–
"F4A: SPAM variant with alanine substituted at position 4 (MPIALDHILNKFWILHYAGSGSSG; also: [35S]-labeled methionine, peptide-RNA fusion)",little or no significant influence,–
"F12A: SPAM variant with alanine substituted at position 12 (MPIFLDHILNKAWILHYAGSGSSG; also: [35S]-labeled methionine, peptide-RNA fusion)",completely abolished,–
"H7A: SPAM variant with alanine substituted at position 7 (MPIFLDAILNKFWILHYAGSGSSG; also: [35S]-labeled methionine, peptide-RNA fusion)",completely abolished,–
"H16A: SPAM variant with alanine substituted at position 16 (MPIFLDHILNKFWILAYAGSGSSG; also: [35S]-labeled methionine, peptide-RNA fusion)",completely abolished,–
"I3A: SPAM variant with alanine substituted at position 3 (MPAFLDHILNKFWILHYAGSGSSG; also: [35S]-labeled methionine, peptide-RNA fusion)",little or no significant influence,–
"I8A: SPAM variant with alanine substituted at position 8 (MPIFLDHALNKFWILHYAGSGSSG; also: [35S]-labeled methionine, peptide-RNA fusion)",little or no significant influence,–
"I14A: SPAM variant with alanine substituted at position 14 (MPIFLDHILNKFWALHYAGSGSSG; also: [35S]-labeled methionine, peptide-RNA fusion)",completely abolished,–
"K11A: SPAM variant with alanine substituted at position 11 (MPIFLDHILNAFWILHYAGSGSSG; also: [35S]-labeled methionine, peptide-RNA fusion)",completely abolished,–
"L5A: SPAM variant with alanine substituted at position 5 (MPIFADHILNKFWILHYAGSGSSG; also: [35S]-labeled methionine, peptide-RNA fusion)",little or no significant influence,–
"L9A: SPAM variant with alanine substituted at position 9 (MPIFLDHIANKFWILHYAGSGSSG; also: [35S]-labeled methionine, peptide-RNA fusion)",little or no significant influence,–
"L15A: SPAM variant with alanine substituted at position 15 (MPIFLDHILNKFWIAHYAGSGSSG; also: [35S]-labeled methionine, peptide-RNA fusion)",completely abolished,–
"MRIFAVFIFMTYWHLLNA [hPD-L1 signal peptide, reference compound]",–,"binding of hPD-L1 signal peptide-mRNA fusion to hPD-L1 beads (hPD-L1 [1]; streptavidin agarose beads loaded with 1.1 μM hPD-L1 (1,100 pmol)): some binding"
"N10A: SPAM variant with alanine substituted at position 10 (MPIFLDHILAKFWILHYAGSGSSG; also: [35S]-labeled methionine, peptide-RNA fusion)",completely abolished,–
"P2A: SPAM variant with alanine substituted at position 2 (MAIFLDHILNKFWILHYAGSGSSG; also: [35S]-labeled methionine, peptide-RNA fusion)",decreased levels of hPD-L1 binding,–
"W13A: SPAM variant with alanine substituted at position 13 (MPIFLDHILNKFAILHYAGSGSSG; also: [35S]-labeled methionine, peptide-RNA fusion)",completely abolished,–
"mPD-1: extracellular domain of murine PD-1 (L25 to S157, C83S) with HA tag and His tag (protein, left off: HA tag (…), C-terminal, kept | His tag, C-terminal, state not stated) MALEVPNGPWRSLTFYPAWLTVSEGANATFTCSLSNWSEDLMLNWNRLSPSNQTEKQAAFSNGLSQPVQDARFQIIQLPNRHDFHMNILDTRRNDSGIYLCGAISLHPKAKIEESPGAELVVTERILETSTRYPS",–,Kd (hPD-L1 [5]): 4 to 8 µM
